Data: ChEMBL document CHEMBL1154154, “Synthesis and pharmacological evaluation of 1,3,4-oxadiazole bearing bis(heterocycle) derivatives as anti-inflammatory and analgesic agents” (Eur J Med Chem, 2009)

Columns and labels:
Mus musculus = assay: Analgesic activity in albino mouse assessed as reduction in acetic acid-induced writhing response at 100 mg/kg, po administered 1 hr prior to acetic acid challenge relative to control; type: functional; design: scale not given: the % may be the effect or the level left
Procedure, shortened: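 Six mice per group got compound po at 100 mg/kg, 1 h before ip 0.6% acetic acid (10 mL/kg). Total writhes were counted over an observation window starting 5 min after the acetic acid injection. Aspirin at 100 mg/kg po was the positive control.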

Rattus norvegicus = assay: Antiinflammatory activity in albino rat assessed as inhibition of carrageenan-induced paw edema at 100 mg/kg, po administered 1 hr prior to carrageenen challenge measured after 3 hrs relative to control; type: functional
Procedure, shortened: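 Four rats per group got 100 mg/kg po, 1 h before subplantar injection of 1% Type IV lambda carrageenan suspension into the right hind paw. Vehicle controls got 0.5% sodium carboxymethyl cellulose (10 mL/kg) and the positive control got ibuprofen 100 mg/kg. Paw volume was read by plethysmograph water displacement immediately and at 3 h. Edema was compared statistically with vehicle controls as percent inhibition.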

## CC(=O)Oc1ccccc1C(=O)O [ASPIRIN]
Mus musculus
  Activity: 57.3%

## CC(C)Cc1ccc(C(C)C(=O)O)cc1 (configuration not stated) [IBUPROFEN]
Rattus norvegicus
  inhibition in vivo at 100 mg/kg: 70.7%
